Screens from PubChem.
Shown are actives, neighbours in structure and some others; about 3.1% of the full set was active somewhere.
E-sel inducer = induces E-selectin expression in human endothelial cells | activation, % at 7.58 µM | AID 686992 | 260,000 compounds, 0.37% hits | HUVEC E-selectin immunofluorescence imaging; normalized: neutral wells 0, TNF-alpha wells 100;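 active means mean E-selectin-positive cell signal at least 10% of the positive control, reached in at least 60% of replicates, without over 20% cell loss; inconclusive means no rule given, readout overlaps actives, possibly toxicity-flagged; inactive means the rest, including those meeting only one limit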
Target sequence (P16581 whole entry, looked up): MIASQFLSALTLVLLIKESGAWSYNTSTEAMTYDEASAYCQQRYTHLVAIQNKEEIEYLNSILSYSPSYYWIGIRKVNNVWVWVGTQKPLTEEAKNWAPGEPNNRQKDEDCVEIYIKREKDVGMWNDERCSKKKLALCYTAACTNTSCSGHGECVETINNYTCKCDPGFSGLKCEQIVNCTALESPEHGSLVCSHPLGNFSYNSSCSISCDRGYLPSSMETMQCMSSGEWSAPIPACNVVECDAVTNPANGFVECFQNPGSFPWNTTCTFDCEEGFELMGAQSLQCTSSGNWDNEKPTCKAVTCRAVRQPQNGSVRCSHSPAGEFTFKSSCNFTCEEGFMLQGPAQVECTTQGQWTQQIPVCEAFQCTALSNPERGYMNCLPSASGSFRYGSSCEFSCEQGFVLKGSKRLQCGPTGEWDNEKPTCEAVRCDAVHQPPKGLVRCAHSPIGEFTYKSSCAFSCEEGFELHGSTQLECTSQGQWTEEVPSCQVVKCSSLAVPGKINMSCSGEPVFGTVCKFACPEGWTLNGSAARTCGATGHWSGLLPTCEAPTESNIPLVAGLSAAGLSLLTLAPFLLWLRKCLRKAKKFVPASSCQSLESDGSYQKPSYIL
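Test system: HUVEC | Signal: Immunofluorescence imaging | Read-out: Percent E-selectin-positive cells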
DENV2 CPE = inhibitors of DENV2 cytopathic effect. 350,000 compounds, 1.7% hits. DENV2-infected cells, cytopathic effect rescue, plate reader. CPE inhibition, % at 9.99 µM. AID 651640; in the data active means CPE inhibition above about 20%, passing the limit was not always enough; inconclusive means no clear call, values can overlap the other calls; tested in BHK-21 cells;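 further: 0% = median of neutral control wells and 100% = median of positive control wells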
Cneo AK release = causes C. neoformans cell lysis. adenylate kinase release luminescence, 4 h; normalised: neutral wells 0, clomiphene wells 100. lysis activity, % at 15 µM. 360,000 compounds, 0.2% hits. AID 651654;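 active means mean lysis activity across replicates of at least 80%, whatever share of replicates individually reach that level; inactive means mean lysis activity below 80%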
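Assay system: C. neoformans cells. Amount: yeast cell density of 5 × 10^6 cells/mL. Technique: AK luminescence. Buffer or medium: YPD. Times: static 4 h at 37 °C with compound, 1 h detection. Dosing: single-point compound dose. Read-out: lysis from increased AK signal.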
miR-122 sensor = inhibitors of miR-122 in Huh7 cells | activation (reporter increase), % at 12.5 µM | Huh7 miR-122 Renilla luciferase sensor, 48 h; neutral wells = 0, positive control = 100 | 340,000 compounds, 0.3% hits | AID 602342;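 active means mean replicate activation score at least 90 and every replicate individually at or above 90; inconclusive means only one of the two criteria met; inactive means neither criterion met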;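 further: higher luciferase means less miR-122 activity so hits act as miR-122 inhibitors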
rRNA inh HTS = inhibits bacterial ribosomal RNA function over humanized ribosomes | E. coli WT GFP vs humanized-ribosome RFP mutants, fluorescence, 24 h; stronger effect = lower value; DMSO median 0, no signal -100 | GFP signal change (wild-type ribosome), % (concentration not given with the values) | 350,000 compounds, 1.6% hits | AID 720706;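 active means significant combined selectivity score with lowered wild-type GFP, culture density cut under 30%, mutant RFP and density less affected; inactive means any of these conditions unmet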
Active calls of the source: *; u = inconclusive; x = no result given; [ ] = remark or other dose.

SMILES	E-sel inducer	DENV2 CPE	Cneo AK release	miR-122 sensor	rRNA inh HTS
O=C1N[C@H](Cc2ccccc2)COCc2cn(nn2)CC[C@H]1Cc1cccc(Cl)c1	x	x	x	x	-2.4
COc1ccc(OCC(O)COc2ccc(OC)cc2)cc1	x	x	-1.6	-1.4	x
C[C@H](NC(=O)C[C@@H]1CC[C@H]2[C@@H](COC[C@@H](O)CN2C(=O)Nc2ccccc2)O1)c1ccccc1	0.0	-3.0	0.0	4.6[16.7 µM]	1.0
COc1ccc(S(=O)(=O)Nc2ccc3c(c2)C(=O)N([C@H](C)CO)C[C@@H](C)[C@@H](CN(C)C(=O)Nc2ccc(C(F)(F)F)cc2)OCCCC[C@@H](C)O3)cc1	0.1	52.6*	-3.7	-5.4[16.7 µM]	4.1
CCOC(=O)C1CCCCN1C(=O)c1cc2ccc(OC)cc2c2cc(OC)c(OC)cc12 (centres undefined)	0.6	-4.3	-6.5	109.5*	6.8
O=C(Nc1ccccc1Cl)c1ccc(C(=O)Nc2ccccc2Cl)cc1	6.4	0.9	x	x	8.3
CCCNC(=O)Nc1ccc2c(c1)C(=O)N(C)[C@H]1CC[C@@H](CC(=O)O)O[C@@H]1CO2	0.1	-2.4	-0.4	6.7[16.7 µM]	3.1
Cc1cc(N2CCN(C)CC2)nc2ccc(NC(=S)NCc3cccs3)cc12	x	-15.9	0.5	7.0	-23.4*
Cn1nc(-c2ccccc2)cc1NC(=O)Nc1ccc(C(C)(C)C)cc1	x	-7.8	x	x	-33.2
O=C(Nc1ccccn1)c1ccc(Cl)c(S(=O)(=O)N2CCc3ccccc32)c1	x	-6.8	0.6	8.7	-27.6*
COc1ccc2c3c(n(C)c2c1)[C@@H](CO)N(C(=O)c1ccccn1)CC31CCN(C(C)=O)CC1	0.2	u	x	x	5.4
COc1cc(OC)cc(-c2oc3cccnc3c2C#CCCO)c1	x	-8.2	3.7	-6.5	3.5
O=C(CN(Cc1ccc(F)cc1)C(=O)CNS(=O)(=O)c1ccc(F)cc1)NCc1ccco1	30.1*	0.9	0.0	-2.0	-0.9
COc1ccc(-c2cnc(N)nc2-c2ccc(OC)cc2O)cc1	x	x	-1.7	3.4	-27.5*
COC(=O)C1=C(C)NC(C)=C(C(=O)OC)C1C(=O)OC(C)C(=O)c1ccccc1 (centres undefined)	77.3*	u	-0.5	-0.1	4.3
CO[C@H]1CN(C)C(=O)c2cc(NC(=O)c3cnccn3)ccc2OC[C@H](C)N(C)C[C@@H]1C	-0.2	-0.7	0.3	13.0[16.7 µM]	2.1
Cc1ccc(CCNC(=O)C2CCCN2S(=O)(=O)c2ccc3c(c2)CCC(=O)N3)cc1 (centres undefined)	x	x	5.1	-2.7	x
CCOC(=O)Cc1csc(NC(=S)NC(=O)c2ccc(F)cc2)n1	x	x	x	-3.7	x
COCC(=O)N1CC2(CCN(Cc3cncnc3)CC2)c2c(n(C)c3cc(OC)ccc23)[C@H]1CO	-0.1	50.1*	x	x	-0.5
COc1cccc(S(=O)(=O)Nc2ccc3c(c2)C(=O)N(C)C[C@H](OC)[C@H](C)CN(C(=O)Cc2cccnc2)[C@@H](C)CO3)c1	0.1	1.4	-1.2	x	-4.5
CC(C)NC(=O)N(C)C[C@H]1Oc2ccccc2CC(=O)N(C)C[C@H]1C	x	x	x	x	-0.2
COc1ccc(S(=O)(=O)Nc2ccc3c(c2)CC(=O)N([C@@H](C)CO)C[C@@H](C)[C@@H](CN(C)Cc2ccc(C(F)(F)F)cc2)O3)cc1	-0.1	-2.9	2.3	-8.9[16.7 µM]	-4.2
c1ccc(N/N=C2\CCCc3ccccc32)nc1	x	4.7	7.5	-0.9	1.3
Fc1ccc(Br)cc1C1C=C(c2ccc(Br)cc2)Nc2ncnn21 (centres undefined)	x	x	-1.1	3.5	-30.0*
CN1c2ccc(-c3ccccc3F)cc2[C@@H]2[C@@H](CCN2S(=O)(=O)c2ccc(F)cc2)[C@H]1CO	0.3	19.9	-1.5	-4.8[16.7 µM]	-3.8
C[C@@H]1CN([C@H](C)CO)C(=O)Cc2cc(NS(=O)(=O)c3ccc(Cl)cc3)ccc2O[C@H]1CN(C)Cc1ccc(C(=O)Nc2ccccc2N)cc1	0.7	71.2*	x	x	3.4
C[C@H]1CN([C@@H](C)CO)C(=O)c2cc(NS(=O)(=O)c3cn(C)cn3)ccc2O[C@@H]1CN(C)Cc1ccncc1	48.7*	8.2	-1.0	-2.2[16.7 µM]	2.3
COc1ccc(C(C)=O)cc1Cn1c(C)c(C(=O)NCCC#N)sc1=O	x	71.4*	1.3	x	9.8
CC(=O)N1C[C@@H]2C(c3ccc(Br)cc3)[C@H](C1)N2C(=O)NC(C)C (some centres undefined)	x	x	x	x	-3.1
